Data reported in PubChem BioAssay AID602227 (Southern Research Specialized Biocontainment Screening …, 2012).
Calls of active or inactive are those of the source.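 How the source made its calls: active means viability below 80% at one or more tested concentrations, flagged as toxic; inconclusive means replicate runs disagree on whether the viability criterion is met; inactive means viability at or above 80% at every dose.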

Test system: Vero E6 viability, CellTiter-Glo luminescence, 72 h
Experiment: viability loss in Vero E6 cells – cell-based, set 2, cytotoxicity control for PfM17LAP inhibitor project, dose response (AID 602227)
Conditions: not given
Procedure, shortened: (§1)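 Test system – Vero E6 cells · Input – 3000 cells per well · Buffer or medium – E-MEM plus 10% FBS · Doses – compound dose-response, 10 concentrations in 2-fold serial dilution · Incubation – 72 h compound exposure at 37 °C, 5% CO2 · Signal – CellTiter-Glo luminescence · Evaluation – % viability vs DMSO, fitted CC50 · Control set – DMSO vehicle-treated cells as reference for full viability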

| Structure (SMILES) | CC50 [µM] |
| --- | --- |
| CCCCCCCCCC(=O)NO | 25.2 |
| O=C(Cc1ccc(Oc2ccccc2)cc1)NO | 32.4 |
| CCCCOc1ccc(CC(=O)N(C)O)cc1 | 27.2 |
| CCCCc1ccc(CC(=O)NO)cc1 | 34.7 |
| CCCCOc1ccc(CCC(=O)NO)cc1 | 29.1 |
| CN(O)C(=O)Cc1ccc(OCc2ccccc2)cc1 | 24.8 |

Test system: not listed separately
Experiment: as above
Conditions: Vero E6 viability, CellTiter-Glo luminescence, 72 h; at 50 µM (top of the series)
Procedure, shortened: as §1

| Structure (SMILES) | viability |
| --- | --- |
| CCCCOc1ccc(CC(=O)O)cc1 | 88.7% (inactive) |
| COc1ccc(CC(=O)NO)cc1 | 95.7% (inactive) |
| COC(=O)Cc1ccc(OCC(C)C)cc1 | 101% (inactive) |
| CCCOc1ccc(CC(=O)OC)cc1 | 94.9% (inactive) |
| COC(=O)Cc1ccc(OCCN(C)C)cc1 | 94.5% (inactive) |
| Cc1ccc(CC(=O)NO)cc1 | 102% (inactive) |
| CCOc1ccc(CC(=O)NO)cc1 | 98.9% (inactive) |
| CCCCOc1ccc(CNc2c(N(O)Cc3ccccc3)c(=O)c2=O)cc1 | 92.8% (inactive) |
| CC(C)(C(=O)NO)c1ccccc1 | 102% (inactive) |
| CCCCOc1ccc(CNc2c(N(C)O)c(=O)c2=O)cc1 | 90% (inactive) |
| CCC(C)Oc1ccc(CC(=O)OC)cc1 (configuration not stated) | 102% (inactive) |
